Measurements published in article PMC11776411 (Journal of Hepatocellular Carcinoma, 2025).

What was measured:
Huh7 cells [1] = assay: NAC intervention experiment; format: cell-based, human; details: 5 or 10 mm N-acetylcysteine with 10 μM 6c for 24, 48, 72 h
HepG2 cells = assay: MTT cell viability assay, HepG2; format: cell-based, human; details: for IC50: Homo sapiens, HepG2, 72 h, read-out: IC50 (μM) HepG2
Huh7 cells [2] = assay: MTT cell viability assay, Huh7; format: cell-based, human; details: for IC50: Homo sapiens, Huh-7, 72 h, read-out: IC50 (μM) Huh7
[3] = tested on: LO2 cells (normal human hepatocytes); assay: MTT cytotoxicity assay, normal liver cells LO2; format: cell-based; details: L02, 72 h, read-out: IC50 (μM) LO2
Method in brief: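 LO2 normal human hepatocytes were grown in DMEM with 10% FBS and seeded at 5×10^3 cells per well overnight. Test compound was added at 0.1, 0.3, 1, 3, 10, 30 and 100 μM for up to 72 h. Viability was read by MTT: 0.5 mg/mL for 4 h, medium removed, DMSO added, absorbance measured. Experiments were repeated at least three times.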

Hep3B cells = assay: MTT cell viability assay, Hep3B; format: cell-based, human; details: for IC50: Homo sapiens, Hep3B, 72 h, read-out: IC50 (μM) Hep3B
Huh7 cells [4] = assay: Ferroptosis inhibitor; format: cell-based, human; details: Huh7, co-treated with 10 μM 6c for 72 h

| IC50 (HepG2 cells) | IC50 (Huh7 cells [2]) | IC50 (Hep3B cells) | SMILES | IC50 [3] | also measured |
| --- | --- | --- | --- | --- | --- |
|  |  |  | CC(=O)N[C@@H](CS)C(=O)O [N-acetylcysteine] |  | reversal of 6c inhibition of proliferation (Huh7 cells [1]): reversed the inhibitory effect of 6c on proliferation of Huh7 cells in time- and concentration-dependent manner |
| 6.45 ± 0.32 µM | 3.09 ± 0.08 µM |  | CNC(=O)c1cc(Oc2ccc(NC(=O)Nc3ccc(Cl)c(C(F)(F)F)c3)cc2)ccn1 [Sorafenib] | 8.63 ± 0.12 µM |  |
| 42.8 ± 1.44 µM | 47.5 ± 1.39 µM | 44.2 ± 2.16 µM | C[C@H]1[C@H](OC(=O)CCC(=O)O)O[C@@H]2O[C@@]3(C)CC[C@H]4[C@H](C)CC[C@@H]1[C@@]24OO3 [AS, Artesunate] | 72.3 ± 1.37 µM | Selectivity Index SI 1 (HepG2 cells; SI1 = IC50 LO2/IC50 HepG2): 1.7; Selectivity Index SI 2 (Huh7 cells [2]; SI2 = IC50 LO2/IC50 Huh7): 1.5; Selectivity Index SI 3 (Hep3B cells; SI3 = IC50 LO2/IC50 Hep3B): 1.6 |
|  | > 100 µM | > 100 µM | CNC(=O)c1cc(Oc2ccc(N)cc2)ccn1 [Compound 1, 4-(4-aminophenoxy)-N-methyl-2-pyridinecarboxamide] |  |  |
|  |  |  | Clc1cccc(CN=C2Nc3ccccc3NC23CCNCC3)c1 [Liproxstatin-1] |  | reversal of 6c-induced cell death (Huh7 cells [4]): reversed cell death in a concentration-dependent manner |
